Results on 22 sequences are retold here after the EternaBench riboswitch data.

The data set relates to MS2 coat protein. The experiment in a line: apparent Kd, MS2 coat protein; higher = weaker binding; RNA-MaP array; theophylline 2 mM where present. The method, boiled down: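 Stalled E. coli RNA polymerase transcribed the designs on Illumina sequencing-chip clusters. SNAP-549-labelled MS2 coat protein was titrated from 0.7 or 1.5 nM, doubling to 3 µM, without and then with constant ligand, in 100 mM Tris-HCl pH 7.5, 80 mM KCl, 4 mM MgCl2, BSA, DTT, yeast tRNA and Tween-20. Per-cluster binding curves were fitted to green signal normalised to red-channel RNA signal and control-cluster median Fmax. The apparent Kd is the median of the filtered fits.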

The mark [1] stands for this setting: designed as: ON switch for theophylline, no ligand.
Where [2] appears, read: ligand present: theophylline, designed as: ON switch for theophylline.
[3] abbreviates: designed as: OFF switch for theophylline, no ligand.
Setting [4] is: ligand present: theophylline, designed as: OFF switch for theophylline.

With “AUCGUACCUGGUGAUACCAGCAAGUGAUUAUAACAUGAGGAUCACCCAUGUAAUCAGUGAUGCCCUUGGCAGCAUAAUCGGUACA”, the apparent Kd (in general, a dissociation constant that holds for the conditions of the assay) is, setting by setting: under setting [1], 26.3 nM; under setting [2], 21.3 nM.

As to “UUUUUCGCGUUUGAUACCAGCAGAGUUGUUCUGGUCUGGUACAUGAGGAUCACCCAUGUCUGCCCUUGGCAGCAAACGGGAGAAG”, the “apparent Kd” value stood at 11.5 nM under setting [3] and 14.7 nM under setting [4].

Take “AACAAUGCACAUGAGGAUCACCCAUGUGAUACCAGCCGCAACAUAGGCCCUUGGCAGCAUGUGGGUAUAGAACGAUUUGGCUGAA”: the “apparent Kd” value is, setting by setting: under setting [3], 45.9 nM; under setting [4], 78.3 nM.

Regarding “GAUCUGUCGGGUGAUACCAGCCUCGGCGCGUCUCGCGCUGAACAUGAGGAUCACCCAUGUGGCCCUUGGCAGCACAUGACAAAUC”, the “apparent Kd” value is, setting by setting: under setting [1], 574 nM; under setting [2], 44.2 nM.

On to “GUACAUGAGGAUCACCCAUGUGGUAGGGAUACCAGCCAGAAGAAAGGCCCUUGGCAGCUUGUAUUUAGUGUGGGUUUGUUUGUUC”, for which the “apparent Kd” value reads like this: under setting [3], 23.4 nM; under setting [4], 54.9 nM.

For “UGACAUUGCUCAGAUACCAGACAUGAGGAUCACCCAUGUACCAAGAAAACGUACAAUAAUGUCCCUUGGCAGCUGAGCAAUGUCU”, the “apparent Kd” value by setting is: under setting [3], 101 nM; under setting [4], 549 nM.

Consider “CGAACAAAACUAAAUAAACAACUGGGUGAUACCAGUACAUGUGCGUACCCUUGGCAGCAUCCGGCCACAUGAGGAUCACCCAUGU”, for which the “apparent Kd” value came out at 64.7 nM under setting [1] and 119 nM under setting [2].

Consider “AAGGUGAUCCCAGAUACCAGCUCAACAUGAGGAUCACCCAUGUACGGGACGAAAGUCCCGGGCCCUUGGCAGCUGGGUUGCCAAG”, for which the “apparent Kd” value came out at 193 nM under setting [1] and 123 nM under setting [2].

Consider “CAGCACAUGAGGAUCACCCAUGUGAGGGAUACCAGCUCAGGCGUGGGCCCUUGGCAGCUCUCUGGCUGACGAAAGUCAGCCUGUG”, for which the “apparent Kd” value stood at 13.2 nM under setting [1] and 16.7 nM under setting [2].

“UUAUUUAUAAUGGAUACCAGUGCUGUGGCCCGGCAUCCUGACAUGAGGAUCACCCAUGUGUACCCUUGGCAGCUGUUAUGGGUUU”: under setting [3], the “apparent Kd” value is 22.6 nM.

Regarding “UUCUACAUGAGGAUCACCCAUGUGGGUGAUACCAGCACUUUUUGGUGCCCUUGGCAGCACAUGAGAAUACCGUACGAUCGGCGAU”, the “apparent Kd” value by setting is: under setting [1], 265 nM; under setting [2], 700 nM.

As for “GAGGAUCAAGUAGAUACCAGCACAUGAGGAUCACCCAUGUAAUGGUGUCCCUCAAGAACGUGCCCUUGGCAGCUACUAUCAAAAU”, the “apparent Kd” value is, setting by setting: under setting [3], 16.3 nM; under setting [4], 16.3 nM.

Take “ACAUGAGGAUCACCCAUGUAGUGGCACGAUACCAGCUGAUCCCGUGGCCCUUGGCAGCGUCCGGUGUGGUGCGCCGGGUUGGAGC”: the “apparent Kd” value under setting [1] was found to be 49.1 nM and the “apparent Kd” value under setting [2] came out at 61.7 nM.

Take “GGGUAUGAUCCGGAUACCAGCGAACAUGAGGAUCACCCAUGUGACCUAAGAUAGGCUAAACGCCCUUGGCAGCCGAGAUUGCGUU”: the “apparent Kd” value amounted to 48.4 nM under setting [1] and 31.5 nM under setting [2].

With “CGAUCUUUCGAAAGAAGGAUCGAGUCUGAUACCAGAGACGAAAGUCUCCCUUGGCAGCAGUGCCAACAUGAGGAUCACCCAUGUA”, the “apparent Kd” value is, setting by setting: under setting [1], 18.7 nM; under setting [2], 21.1 nM.

Take “AAUUUGUCGGGUGAUACCAGCCUCGGCGCAUCUCGCGCUGAACAUGAGGAUCACCCAUGUGGCCCUUGGCAGCACAUGACAAAUC”: the “apparent Kd” value under setting [1] was 554 nM and the “apparent Kd” value under setting [2] came to 37.3 nM.

In the case of “CCUGCGUUUCUUUUCUUUCGCAGGAAUGAUACCAGUAGGGAAACCUACCCUUGGCAGCAUGGGACAUGAGGAUCACCCAUGUUAU”, the “apparent Kd” value under setting [1] was found to be 350 nM and the “apparent Kd” value under setting [2] came out at 55.1 nM.

For the sequence “AUAUGAUCAUAGGAUACCAGAAAUGGUAUUCCUUUAUUUCUUACAUGAGGAUCACCCAUGUUCCCUUGGCAGCUUAUGAUCAUAU”, the “apparent Kd” value under setting [3] is 126 nM and the “apparent Kd” value under setting [4] worked out at 115 nM.

Take “UAUAUAUAUAGUGAUACCAGCAGAGAAAACGUUUAUCCUAACAUGAGGAUCACCCAUGUAUGCCCUUGGCAGCGUUAUAUAUAUA”: the “apparent Kd” value by setting is: under setting [3], 24 nM; under setting [4], 32.4 nM.

For “GAGUUCCUGAGAGAUACCAGUGAGGCCACAUGAGGAUCACCCAUGUCCCUCACUCCGGCCCACCCUUGGCAGCUCGAAAGAUAUU”, the “apparent Kd” value runs as follows: under setting [3], 10.9 nM; under setting [4], 68.1 nM.

On to “AUGUCGUUGAAUAUAGCGGCUUGGUGUGAUACCAGAAUGAUCUAAUUCCCUUGGCAGCAUUACAUGAGGAUCACCCAUGUUUAGG”, for which the “apparent Kd” value is 25.2 nM under setting [1] and 29.2 nM under setting [2].

In the case of “ACUAGUUGUGCAGAUACCAGACAUGAGGAUCACCCAUGUUUGGGAUCUUCGGAUCUUCCUGUCCCUUGGCAGCUGUACAUCUAGA”, the “apparent Kd” value worked out at 85 nM under setting [3] and 22.5 nM under setting [4].
